HTRA1 inhibitor: HTRA1 serine protease inhibitors, primary screen, biochemical, fluorescence polarization, HTS; Q92743; recombinant HTRA1, FP-rhodamine activity-based probe; inhibition, % at 5.96 µM; hit rate 0.5% among 340,000; in the data active means inhibition above about 36%
Tn6 DDE FP: inhibitors of Tn6 peptide binding to fibrin DD(E), primary screen, biochemical, fluorescence polarization, human fibrin, Tn6 probe; Fibrinogen beta chain (Homo sapiens), P02675; Fibrin DD(E) TRITC-Tn6 fluorescence polarization displacement; inhibition, % at 8.3 µM; hit rate 0.21% among 370,000;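 active means inhibition above a per-campaign cutoff: mean of compounds within control limits plus 3 SD, cut at about 15% in these data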
SIAE primary: human SIAE inhibitors, primary screen, biochemical, fluorescence polarization, FP-Rh probe, 1536-well HTS | Sialate O-acetylesterase (Homo sapiens), Q9HAT2 | SIAE FP-Rh probe binding | inhibition, % at 9.66 µM | hit rate 0.69% among 370,000 | AID 1053197, 2014;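 active means inhibition above a cutoff: mean of compounds within the control limits plus 3 SD of those, cut at about 17% in these data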
ABHD4 inh: ABHD4 inhibitors, primary screen, biochemical, fluorescence polarization, mouse | purified mABHD4, FP-Rh probe fluorescence polarization | hit rate 0.54% among 370,000 | inhibition, % at 8.92 µM | (Lyso)-N-acylphosphatidylethanolamine lipase (Mus musculus), Q8VD66;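 active means inhibition exceeding the mean over every tested compound plus 3 SD, cut at about 30% in these data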
Target sequence (Q8VD66 whole entry, looked up): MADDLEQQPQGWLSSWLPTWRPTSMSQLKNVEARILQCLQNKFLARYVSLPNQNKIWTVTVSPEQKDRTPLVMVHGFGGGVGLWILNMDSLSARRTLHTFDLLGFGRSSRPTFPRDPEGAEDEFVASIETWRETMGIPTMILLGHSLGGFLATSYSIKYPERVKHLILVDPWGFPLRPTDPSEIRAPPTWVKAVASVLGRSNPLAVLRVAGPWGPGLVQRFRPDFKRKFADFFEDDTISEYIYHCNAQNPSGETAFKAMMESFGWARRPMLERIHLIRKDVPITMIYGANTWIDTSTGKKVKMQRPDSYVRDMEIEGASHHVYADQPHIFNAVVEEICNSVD
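Test system: mABHD4 protein; Read-out basis: % inhibition; Incubation: 45 min + 60 min at 25 °C; Repeats: single replicate; Technique: fluorescence polarization with parallel and perpendicular emission, 525/598 nm; Compound: 8.92 µM, single dose; Benchmarks: full inhibition S159A mutant plus DMSO, zero as sample-well median.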
Tn7 DDE FP: inhibitors of Tn7 peptide binding to fibrin DD(E), primary screen, biochemical, fluorescence polarization, human fibrin, Tn7 probe; Fibrinogen beta chain (Homo sapiens), P02675; FP displacement of FITC-Tn7 peptide from fibrin DD(E); 0% = median of compound wells per plate; inhibition, % at 8.3 µM; hit rate 0.13% among 370,000; AID 720508, 2013;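 active means inhibition above the mean of compounds falling within the control limits plus 3 SD of them, cut at about 14% in these data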
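Test system – human fibrin DD(E) · Times – 10 min preincubation, 3 h with tracer, room temperature · Detection – fluorescence polarization of the labelled Tn7 tracer · Measure – percent inhibition normalized to high-control wells · Benchmarks – high control wells with 10 µM unlabelled Aha-Tn7 peptide (full inhibition) · Repeats – singlicate testing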
TCR CD3 inh: inhibitors of human TCR-CD3 interaction, primary screen, biochemical, fluorescence, TAMRA-labeled TCR probe; T-cell receptor (TCR); inhibition, % at 9.4 µM; hit rate 0.37% among 360,000; in the data active means inhibition above about 19%;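 further: recombinant mutant TCR 2C K166C tagged with TAMRA read by polarization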
SIAE inh conf: human SIAE inhibitors, retest, confirmation, biochemical, fluorescence polarization, FP-Rh probe, triplicate; SIAE FP-Rh activity-based probe; AID 1117263, 2014; shares compounds with SIAE primary; inhibition, % at 9.66 µM; hit rate 13% among 2,300;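 active means mean inhibition of the replicates above the hit cutoff set in the primary screen, cut at about 17% in these data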;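 further: inhibitors lower polarization as more probe stays unbound to SIAE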
Of the large screens only hits and unclear results are named; the others gave an inactive call (follow-up assays come after a bar, where shown). A selection: hits, their analogues and other compounds. The true share with any hit is near 1.8%.

O=C(CSc1nnc(-c2ccco2)o1)NC1CCCCCC1	SIAE primary 18 | SIAE inh conf inactive
O=C(CCc1ccccc1-c1ccccc1CCNC(=O)c1ccccc1)NCc1ccccc1	none (no result: HTRA1 inhibitor, TCR CD3 inh)
CC(=O)N1CCN(c2ccc(NCc3ccc4c(c3)OCO4)cc2)CC1	SIAE primary 19.8 | SIAE inh conf inactive
CC1(C)CC2CN(Cc3ccccc3)S(=O)(=O)N2C1 (configuration not stated)	none (no result: HTRA1 inhibitor, TCR CD3 inh)
CC1CC1C(=O)OCC(=O)NCc1ccc(Cl)cc1 (configuration not stated)	none
COCCN(C(=O)COC(=O)/C=C/c1cccs1)c1c(N)n(Cc2ccccc2)c(=O)[nH]c1=O	SIAE primary 21 | SIAE inh conf inactive
COc1ccc(C2=CC(=O)OC3(CCCCC3)O2)cc1	SIAE primary 19 | SIAE inh conf inactive
Cc1ccc(NC(=S)c2ccc(N(C)C)cc2)cc1	SIAE primary 17.2 | SIAE inh conf inactive
COc1ccccc1NCC(=O)N/N=C/c1c(O)ccc2ccccc12	SIAE primary 18 | SIAE inh conf inactive
O=C(Nc1nnc(-c2cccs2)o1)c1ccco1	SIAE primary 19 | SIAE inh conf inactive
COc1ccc(C(=O)NNC2=Nc3cccc4cccc2c34)cc1	none
O=C(NC(=S)N1CCOCC1)c1cn(-c2ccccc2)nc1-c1ccc(F)cc1	SIAE primary 28.1 | SIAE inh conf inactive
CCOC(=O)c1[nH]c(C)c(C(=O)N2CCOCC2)c1C	SIAE primary 22 | SIAE inh conf inactive
Cc1ccc(C(=O)N2CC=C(c3ccccc3)CC2)s1	SIAE primary 19 | SIAE inh conf inactive
CCOC(=O)N/N=C/c1ccc(N(CC)CC)cc1O	SIAE primary 18 | SIAE inh conf inactive
Nc1[nH]c(C(=O)c2ccccc2)c(-c2ccc(Cl)cc2Cl)c1C(=O)NCCC1=CCCCC1	none (no result: HTRA1 inhibitor, TCR CD3 inh)
CC[C@@H](CCCCCCCn1ccc2ccccc21)CCC(=O)N(c1ccccc1)c1ccccc1	none (no result: HTRA1 inhibitor, TCR CD3 inh)
C=CCOc1ccc(/C=C2/C(=O)ON=C2C)cc1OC	none
CCOc1ccc(-n2c(SCC(=O)c3ccccc3Cl)nnc2-c2ccncc2)cc1	none (no result: HTRA1 inhibitor, TCR CD3 inh)
Nn1c(SCC(=O)Nc2ccc(S(=O)(=O)N3CCCC3)cc2)nnc1C(F)(F)F	SIAE primary 17 | SIAE inh conf inactive
CCOc1ccc(/C=N/NC(=O)c2cc3c(OC)cc(OC)cc3[nH]2)cc1OC	SIAE primary 43 | SIAE inh conf inactive
CCCOc1ccc(C(=O)N/N=C/c2c[nH]c3ccc(Br)cc23)cc1	SIAE primary 19 | SIAE inh conf inactive
O=C(NC1CCCCN(Cc2ccc(Cl)cc2)C1=O)c1cccc(F)c1 (configuration not stated)	none (no result: HTRA1 inhibitor, TCR CD3 inh)
CCOC(=O)[C@@]12CCCC=C1N(CCc1ccc(Cl)cc1)C(=O)[C@H]2CC(=O)NCC1CCCCC1	none (no result: HTRA1 inhibitor, TCR CD3 inh)
CCCc1ccc(Oc2cn[nH]c2-c2ccc(O)cc2O)cc1	none
O=C(CC[C@H]1O[C@@H](n2cnc3c(NC(=O)c4ccccc4)ncnc32)[C@H](O)[C@@H]1O)NCC1CCN(Cc2ccccc2)CC1	SIAE primary 34 (no result: HTRA1 inhibitor) | SIAE inh conf 27
CS(=O)(=O)N1CCC(c2noc(-c3ccc(C(F)(F)F)cc3)n2)CC1	SIAE primary 28 | SIAE inh conf inactive
COc1ccc(-c2[nH]c(-c3ccc4c(c3)OCO4)nc2-c2ccccc2)cc1	SIAE primary 21 | SIAE inh conf inactive
CCN(C)c1ccc(/C=N\n2nnnc2N)cc1	none
COC(=O)C(NC(=O)c1ccco1)(Nc1ccc(Br)cn1)C(F)(F)F (configuration not stated)	SIAE primary 21.8 | SIAE inh conf inactive
O=C(O)c1cc(Cl)c2c(c1)[C@@H]1C=CC[C@@H]1[C@H](c1ccc(S(=O)(=O)N3CCOCC3)cc1)N2	none (no result: Tn6 DDE FP, SIAE primary, ABHD4 inh, Tn7 DDE FP, TCR CD3 inh)
Cc1ccc(-n2c(SCC(N)=O)nnc2-c2cccnc2)c(C)c1	none
COCCN(C(=O)c1cc(-c2ccco2)nc2ccccc12)c1c(N)n(Cc2ccccc2)c(=O)[nH]c1=O	SIAE primary 42 | SIAE inh conf inactive
CN1/C(=C\C(=O)C(F)F)C(C)(C)c2ccccc21	none
CC(C)(C)c1ccc(C(=O)Nc2cc(Cl)ccc2C(=O)O)cc1	none (no result: HTRA1 inhibitor, TCR CD3 inh)
Fc1ccc(C2CCCCN2Cc2nc(CC3CC3)no2)cc1 (configuration not stated)	none
CCOC(=O)c1c(NC(=O)c2ccoc2C)sc2c1CCC2	SIAE primary 24 | SIAE inh conf inactive
Cc1ccccc1P(=O)(CO)c1ccccc1C	SIAE primary 178 | SIAE inh conf inactive
O=[N+]([O-])c1ccccc1/C=N/n1c(-c2cccnc2)n[nH]c1=S	SIAE primary 17.2 | SIAE inh conf inactive
CCn1c2ccccc2c2cc(NC(=O)COC(=O)c3cccc(F)c3F)ccc21	none (no result: HTRA1 inhibitor, TCR CD3 inh)
COc1c2occc2cc2ccc(=O)oc12	none
O=C(COC(=O)C1CCC1)Nc1ccc(OC(F)F)cc1	none
Cc1ccc(N(C)C)cc1	none (no result: HTRA1 inhibitor)
COC(=O)[C@]12C[C@H](CC(=O)N3CCN(C(=O)c4ccco4)CC3)C(=O)N(Cc3ccco3)C1=C[C@H](C(C)(C)C)O[C@@H]2C	none (no result: HTRA1 inhibitor, TCR CD3 inh)
Cn1cnnc1SCC(=O)Nc1ccc(S(=O)(=O)N2CCCC2)cc1	none
O=[N+]([O-])c1cccc(CN2CCN(c3cccc4[nH]ccc34)CC2)c1	SIAE primary 20 | SIAE inh conf inactive
CCOC(=O)c1c[nH]n(-c2ccc(C)cc2)c1=O	SIAE primary 18 | SIAE inh conf inactive
COc1ccc(Nc2nc3ccc(OC)cc3s2)cc1	none
O=C(O)c1ccc(N=N/C(=N\Nc2ccc(C(=O)O)cc2)c2ccccc2)cc1	none
C=CCOc1ccc(/C=N/NC(=O)c2cc3c(OC)cc(OC)cc3[nH]2)cc1	SIAE primary 27 | SIAE inh conf inactive
COC(=O)[C@]12C[C@H](CC(=O)N3CCCC3)C(=O)N(Cc3ccco3)C1=C[C@H](C1CCCC1)O[C@@H]2C	none (no result: HTRA1 inhibitor, TCR CD3 inh)
